The sample as a whole holds a higher share of hits than the screen did.
V-ATPase pH: alters yeast V-ATPase proton transport; response, % at 10 µM; S. cerevisiae, pHLuorin cytosolic pH fluorescence; 0.37% of 350,000 active; in the data active = response mostly above about 7.3%, no sharp cut-off; inactive = mostly below about 5.4%; note: actives read high
Dynein cargo inh: dynein cargo transport inhibition | AID 1381 | 3617.4 mouse cells, GR-EGFP nuclear translocation imaging; test concentration mostly 20 µM; stimulated with dexamethasone, 1 µM; stronger effect = lower value | z-score, hits read low | 0.47% of 220,000 active;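 active = plate z-score of nuclear minus cytoplasmic receptor signal below a set negative limit, without overly bright fluorescence or cell loss, cut at about -3.5 in these data, passing the limit was not always enough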;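 note: z-score of nuclear minus cytoplasmic ring GR-EGFP intensity difference per well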
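Medium: Induction medium lacking tetracycline, stripped serum | Probe or stimulus: 1.0 µM final dexamethasone stimulus | Schedule: 48 h induction, then 1 h compound, then 30 min agonist, 37 °C | Signal: Automated 10x imaging of fixed Hoechst-stained cells | Evaluation: Per-cell GR-EGFP intensity, nucleus versus surrounding cytoplasmic ring, well-averaged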
ABCB6 inh MLPCN: inhibitors of human ABC transporter ABCB6 | Q9NP58 | K562-ABCB6 porphyrin accumulation, flow cytometry, 1 h; stronger effect = lower value | fluorescence ratio to DMSO, % at 10 µM | 0.19% of 360,000 active | AID 602162;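 active = fluorescence ratio to DMSO below 75%, the collection mean minus 3 SD; inconclusive = too few cells collected in the well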;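 note: signal is porphyrin accumulated inside mitochondria; lower ratio means ABCB6 inhibition with less porphyrin fluorescence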
p-CIP stab down: p/CIP protein destabilization. Q05BA5. 0.01% of 290,000 active. AID 1984. decrease of EGFP signal, % at 10 µM. F442A p/CIP-EGFP cells, EGFP fluorescence, 16 h;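 active = EGFP signal decrease of at least 30% at 10 µM or well 3 SD below plate mean, unless failing retest; inactive = the rest, including hits failing retest or dose response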
KCC2 mod: modulates chloride dependent transport by human KCC2; 2.2% of 190,000 active; B-score of Tl+ flux slope (higher = more flux/activation; lower = inhibition) at 10 µM; KCC2 cells, thallium flux FluoZin-2 fluorescence;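 active = thallium flux slope and its plate-corrected score both differing from the plate sample mean at a set confidence after two filtering rounds, in either direction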;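 note: slope of fluorescence scaled to starting intensity during 10 to 20 s after thallium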
Target sequence (Q9H2X9 whole entry, looked up): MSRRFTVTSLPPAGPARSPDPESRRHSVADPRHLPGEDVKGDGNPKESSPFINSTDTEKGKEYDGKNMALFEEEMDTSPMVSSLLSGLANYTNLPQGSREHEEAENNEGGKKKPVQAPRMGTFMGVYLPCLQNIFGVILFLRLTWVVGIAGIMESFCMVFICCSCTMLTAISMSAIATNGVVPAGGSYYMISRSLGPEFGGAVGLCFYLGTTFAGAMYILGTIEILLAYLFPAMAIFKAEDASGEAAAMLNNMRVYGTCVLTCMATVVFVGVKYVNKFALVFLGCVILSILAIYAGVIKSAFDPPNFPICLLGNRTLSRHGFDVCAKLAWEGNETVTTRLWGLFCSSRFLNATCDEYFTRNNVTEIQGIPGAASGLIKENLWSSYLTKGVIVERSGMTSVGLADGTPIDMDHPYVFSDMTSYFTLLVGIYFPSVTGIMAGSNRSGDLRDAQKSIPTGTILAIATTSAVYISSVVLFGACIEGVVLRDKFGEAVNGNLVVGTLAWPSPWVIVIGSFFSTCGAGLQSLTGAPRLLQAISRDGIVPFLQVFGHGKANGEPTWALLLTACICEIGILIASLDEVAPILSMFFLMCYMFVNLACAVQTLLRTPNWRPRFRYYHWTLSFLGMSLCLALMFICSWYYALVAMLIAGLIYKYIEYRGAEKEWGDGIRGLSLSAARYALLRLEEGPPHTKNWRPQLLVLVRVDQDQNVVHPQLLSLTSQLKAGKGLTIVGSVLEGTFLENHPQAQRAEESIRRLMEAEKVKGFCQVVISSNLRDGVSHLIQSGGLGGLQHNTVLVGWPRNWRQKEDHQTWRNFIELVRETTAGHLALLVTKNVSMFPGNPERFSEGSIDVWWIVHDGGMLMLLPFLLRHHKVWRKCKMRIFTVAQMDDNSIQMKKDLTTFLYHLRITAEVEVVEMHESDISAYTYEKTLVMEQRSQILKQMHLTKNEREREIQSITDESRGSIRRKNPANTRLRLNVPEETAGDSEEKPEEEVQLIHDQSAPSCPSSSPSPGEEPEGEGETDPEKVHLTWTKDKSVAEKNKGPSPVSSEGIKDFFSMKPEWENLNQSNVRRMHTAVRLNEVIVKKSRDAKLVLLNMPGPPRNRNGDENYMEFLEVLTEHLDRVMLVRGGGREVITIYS
Dynein inh conf: dynein cargo transport inhibition, confirmation; 3617.4 GR-EGFP nuclear translocation imaging, dexamethasone-induced; shares compounds with Dynein cargo inh; 69% of 1,000 active; calls only at 20 µM;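 active = inhibition of receptor movement into the nucleus at or above a set limit in both runs, with normal cell brightness and cell count; inconclusive = limit reached in only one run, brightness and count normal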;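 note: dexamethasone at 1 µM final in well for 30 min; nuclear minus cytoplasmic GR-EGFP mean intensity difference in channel 2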
Large screens that a line does not name were inactive (follow-up assays come after a bar, where shown).

COc1cccc(-n2nnnc2S(C)(=O)=O)c1	Dynein cargo inh -4.51 (no result: KCC2 mod) | Dynein inh conf active
Cc1cc(C)n(-c2ccc(C(=O)OC(C)C(=O)Nc3ccc(C(N)=O)cc3)cc2)n1 (stereo not drawn)	none (no result: Dynein cargo inh, p-CIP stab down, KCC2 mod)
COc1ccc(Oc2ccc(/C=C/C(=O)c3ccc(O)cc3)cc2[N+](=O)[O-])cc1	Dynein cargo inh -3.6 | Dynein inh conf active
COc1ccccc1C(C[N+](=O)[O-])c1c(N)n(C)c(=O)n(C)c1=O (stereo not drawn)	Dynein cargo inh -3.5 | Dynein inh conf inconclusive
CCOC(=O)c1c(-c2ccccc2)csc1NC(=O)/C(C#N)=C/c1ccc(OC)c(OC)c1	none
O=C(c1ccccc1)C1Oc2ccccc2C2CC(c3cccs3)=NN12 (stereo not drawn)	none
O=C(NC(=S)Nc1nc2c(s1)CSc1ccccc1-2)c1ccccc1	Dynein cargo inh -3.5 (no result: KCC2 mod) | Dynein inh conf inactive
CS(=O)(=O)c1ccc(S(=O)CC(=O)Oc2ccc(Cl)cc2)c([N+](=O)[O-])c1 (stereo not drawn)	Dynein cargo inh -6.5 (no result: V-ATPase pH, ABCB6 inh MLPCN) | Dynein inh conf active
Cc1ccc(C2(C)NC(=O)N(CC(=O)NNC(=O)c3ccccc3F)C2=O)cc1 (stereo not drawn)	none (no result: Dynein cargo inh, p-CIP stab down, KCC2 mod)
COc1ccc(C(=O)n2nc(-c3ccco3)nc2SC)cc1OC	Dynein cargo inh -4 | Dynein inh conf inactive
O=S(=O)(NC(=S)NC1CCCCC1)c1ccccc1	none
O=c1[nH]sc2ccccc12	Dynein cargo inh -3.8 (no result: KCC2 mod) | Dynein inh conf active
CCCCCCc1cc2cc(-c3nnc(-c4ccccc4O)o3)c(=O)oc2cc1O	none | Dynein inh conf active
COc1ccccc1CC(=O)N1CCN(C(=O)c2ccco2)CC1	none (no result: Dynein cargo inh, KCC2 mod)
COc1ccccc1N1C(=O)C=C(Sc2nc(C)cc(C)n2)C1=O	Dynein cargo inh -4 | Dynein inh conf active
O=c1[nH]c(CN2CCN(CCO)CC2)nc2ccccc12	none
COc1ccc(C(=O)NCCN2CCC(n3c(=O)[nH]c4ccccc43)CC2)cc1F	none (no result: V-ATPase pH, Dynein cargo inh, p-CIP stab down, KCC2 mod)
NC(=O)c1cccc(-c2ccnc3c2CC(C(=O)NCc2cccc(Cl)c2)O3)c1 (stereo not drawn)	none (no result: V-ATPase pH, Dynein cargo inh, p-CIP stab down, KCC2 mod)
O=c1[nH][nH]c2c1[C@@H](c1ccc(F)cc1)O[C@H](CCc1ccccc1)C2	none (no result: V-ATPase pH, Dynein cargo inh, p-CIP stab down, KCC2 mod)
CCN(Cc1ccc(OC)c(F)c1)C(=O)C1CCCO1 (stereo not drawn)	none (no result: Dynein cargo inh, KCC2 mod)
Cc1ccc(S(=O)(=O)Nc2ccc3c(c2)nc2n3CCN(Cc3ccccc3)C2)cc1	Dynein cargo inh -3.5 | Dynein inh conf inactive
CSC(SC)=C(C#N)C(=O)c1ccccc1	Dynein cargo inh -4.8 | Dynein inh conf active
CCOc1ccccc1OCCCC(=O)Nc1cc(S(=O)(=O)N2CCCCC2)ccc1C	none (no result: Dynein cargo inh, p-CIP stab down, KCC2 mod)
CCN(CC)c1ccc(/C=C/C(=O)c2ccc(Br)cc2)cc1	none | Dynein inh conf active
CC(=O)Nc1ccccc1C(=O)C(=O)Nc1ccc(C(=O)N2CCOCC2)cc1	none
CC(=O)N(C1CC(C)C(C#N)(C#N)C1(C#N)C#N)N(C)C (stereo not drawn)	Dynein cargo inh -6.8 | Dynein inh conf active
CC1(C)Cc2c(sc3c4nnnn4c4nnnn4c23)CO1	Dynein cargo inh -4.7 (no result: V-ATPase pH, ABCB6 inh MLPCN) | Dynein inh conf inactive
O=C(NC1CCCC1)C(c1ccc(F)cc1)N(Cc1ccc(Cl)cc1)C(=O)CCl (stereo not drawn)	Dynein cargo inh -3.7 | Dynein inh conf active
O=C(Nc1c(Br)cc2c(c1Br)Cc1ccccc1-2)C(Cl)Cl	none (no result: Dynein cargo inh, p-CIP stab down, KCC2 mod)
Cc1cc(C)c(C)c(S(=O)(=O)ON2C(=O)c3ccccc3C2=O)c1C	Dynein cargo inh -4.3 (no result: KCC2 mod) | Dynein inh conf active
CCCC(=O)N(C1CC(C)C(C#N)(C#N)C1(C#N)C#N)N(C)C (stereo not drawn)	Dynein cargo inh -5.3 | Dynein inh conf inactive
CC1CCN(c2ccc3nnc(CCC(=O)N4CCN(c5ccccc5F)CC4)n3n2)CC1	none (no result: Dynein cargo inh, KCC2 mod)
N#Cc1nccnc1S(=O)(=O)c1cccs1	Dynein cargo inh -5.6 (no result: ABCB6 inh MLPCN, KCC2 mod) | Dynein inh conf active
CC1(C)CC(=O)/C(=C\c2cccc([N+](=O)[O-])c2)C(C)(C)N1	Dynein cargo inh -3.6 | Dynein inh conf active
Cc1cc(=O)oc2c3c(cc(OCC(=O)N[C@@H](CC(C)C)C(=O)O)c12)OC(C)(C)CC3	none (no result: Dynein cargo inh, KCC2 mod)
CC(=O)OCCN(C)c1cc(SC(C)C)c2nonc2c1[N+](=O)[O-]	Dynein cargo inh -4.67 | Dynein inh conf active
CCC1(c2ccccc2)NC(=O)N(CC(=O)Nc2ccccc2C(=O)N2CCCCC2)C1=O (stereo not drawn)	none (no result: Dynein cargo inh, p-CIP stab down, KCC2 mod)
Cc1noc(C)c1C(=O)OCC(=O)NC1CC1	none
Cc1[nH]n(-c2ncc(-c3ccc(Cl)cc3)s2)c(=O)c1C(c1ccc(Cl)cc1)C(C#N)C#N (stereo not drawn)	Dynein cargo inh -3.6 | Dynein inh conf active
COc1cccc(/C=C/C(=O)c2cccc([N+](=O)[O-])c2)c1OC	Dynein cargo inh -5.3 | Dynein inh conf active
COC(CN(C(=O)CCl)C(C(=O)NC1CCCCC1)c1ccc(Cl)cc1)OC (stereo not drawn)	Dynein cargo inh -4.1 | Dynein inh conf active
Cc1cc(C)c(S(=O)(=O)ON2C(=O)c3ccccc3C2=O)cc1C	Dynein cargo inh -6.1 | Dynein inh conf active
CN(C)CCCN(C(=O)CCOc1ccccc1)c1nc2c(F)cccc2s1	Dynein cargo inh -7.9 | Dynein inh conf active
Cc1ccnc(SCc2cc(=O)c(OC(=O)c3cc([N+](=O)[O-])ccc3Cl)co2)n1	Dynein cargo inh -4.68 | Dynein inh conf active
O=[N+]([O-])c1cccnc1S(=O)(=O)c1ccccc1	none (no result: Dynein cargo inh, KCC2 mod)
O=Cc1[nH]c2ccccc2c1N(C(=O)CCl)c1ccccc1	none | Dynein inh conf active
CN(C)c1nc(C=C(C#N)C#N)c(Cl)n1-c1ccc(F)cc1	Dynein cargo inh -6.64 | Dynein inh conf active
O=S1(=O)N[C@H](Cc2ccccc2)COc2cccc(N3CCSCC3)c21	none (no result: V-ATPase pH, Dynein cargo inh, p-CIP stab down, KCC2 mod)
O=C(Cc1ccccc1)NCC(=O)N1CCN(c2ccc(F)cc2)CC1	none (no result: Dynein cargo inh, p-CIP stab down, KCC2 mod)
Cc1ccc(-c2csc3nc(C)n(-n4c(C)ccc4C)c(=O)c23)o1	Dynein cargo inh -4 (no result: KCC2 mod) | Dynein inh conf inactive
Cc1ccc(C2C3CSCC=C3C(C#N)=C(N)C2(C#N)C#N)cc1 (stereo not drawn)	Dynein cargo inh -4.05 | Dynein inh conf inactive
Cc1ccc2nc(/C(C#N)=C\c3ccc(N4CCOCC4)o3)[nH]c2c1	none | Dynein inh conf active
COc1ccc(C(=O)/C=C/C(=O)N(CC(=O)NC2CCCCC2)Cc2ccccc2OC)c(O)c1	Dynein cargo inh -4.5 | Dynein inh conf active
O=C(NC(=S)NCc1ccccc1)c1cccnc1	none
Cc1nn(Cc2ccc(C(=O)N3CCCC3)o2)c(C)c1[N+](=O)[O-]	none (no result: Dynein cargo inh, KCC2 mod)
CC(C)CCSc1cc(NCCO)c([N+](=O)[O-])c2nonc12	none
COc1ccc(NC(=O)C2CCCN(S(=O)(=O)c3cccc4nonc34)C2)cc1OC (stereo not drawn)	none
CC(C)(C)C(=O)/C=c1\s/c(=C\c2ccc(-c3ccc([N+](=O)[O-])cc3)o2)c(=O)n1CC(=O)NC(N)=O	Dynein cargo inh -7.95 (no result: KCC2 mod) | Dynein inh conf active

Compound activity deposited in PubChem by several laboratories.
